Measured values published in ChEMBL document CHEMBL1148379 (J Med Chem, 2004).

target: Bifunctional dihydrofolate reductase-thymidylate synthase (Plasmodium falciparum K1, UniProt P13922, C59R/I164L/N51I/S108N); test: Inhibitory activity against quadruple mutant dihydrofolate reductase (N51I C59R S108N I164L DHFR)
Sequence (P13922 whole entry, looked up, stated change not applied): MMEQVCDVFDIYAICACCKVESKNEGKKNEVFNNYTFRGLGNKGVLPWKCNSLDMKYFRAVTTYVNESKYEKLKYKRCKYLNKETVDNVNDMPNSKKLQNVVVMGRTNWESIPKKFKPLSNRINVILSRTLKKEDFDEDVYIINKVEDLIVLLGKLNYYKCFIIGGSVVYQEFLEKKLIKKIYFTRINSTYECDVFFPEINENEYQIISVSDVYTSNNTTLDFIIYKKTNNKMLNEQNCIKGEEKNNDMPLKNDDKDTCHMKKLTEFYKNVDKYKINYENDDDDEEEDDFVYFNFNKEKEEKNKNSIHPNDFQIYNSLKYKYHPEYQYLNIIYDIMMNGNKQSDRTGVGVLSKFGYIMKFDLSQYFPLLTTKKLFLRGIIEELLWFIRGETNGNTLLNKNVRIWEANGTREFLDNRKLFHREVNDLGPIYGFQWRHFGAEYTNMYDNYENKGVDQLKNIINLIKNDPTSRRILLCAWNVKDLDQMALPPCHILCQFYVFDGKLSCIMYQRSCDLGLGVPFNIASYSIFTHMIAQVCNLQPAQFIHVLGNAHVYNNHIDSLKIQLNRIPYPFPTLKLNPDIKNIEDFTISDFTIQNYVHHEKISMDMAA

First: COc1cc(Cc2cnc(N)nc2N)ccc1OCCCc1ccccc1
Second: CCOc1cc(Cc2cnc(N)nc2N)ccc1OCCCc1ccccc1
The Ki of the first is 2.1-fold higher: 1120 nM for the first, 525 nM for the second. The second binds more tightly here.

First: CCCCOc1cc(Cc2cnc(N)nc2N)ccc1OC
Second: CCCCCOc1cc(Cc2cnc(N)nc2N)ccc1OC
The Ki of the first is 2.3-fold higher: 1030 nM for the first, 444 nM for the second.

First: CCCCCCCOc1ccc(Cc2cnc(N)nc2N)cc1
Second: CCCCCOc1ccc(Cc2cnc(N)nc2N)cc1
The Ki of the first is 1.5-fold higher: 1380 nM for the first, 915 nM for the second. The second binds more tightly here.

Compared with COc1ccc(Cc2cnc(N)nc2N)cc1OC [DIAVERIDINE], CCCCCOc1ccc(Cc2cnc(N)nc2N)cc1OCC is 15-fold lower in Ki: 13900 nM for the first, 902 nM for the second.

First: Nc1ncc(Cc2ccc(OCCCOc3ccccc3)cc2)c(N)n1
Second: COc1cc(Cc2cnc(N)nc2N)ccc1OCCCOc1ccccc1
The Ki of the first is 3.7-fold higher: 2260 nM for the first, 606 nM for the second. The second binds more tightly here.

Going from COc1cc(Cc2cnc(N)nc2N)ccc1OCc1cc(OC)c(OC)c(OC)c1 to CCOc1cc(Cc2cnc(N)nc2N)ccc1OCCCOCCCOc1ccccc1, the Ki rises from 124 nM to 937 nM (7.6-fold).

target: Bifunctional dihydrofolate reductase-thymidylate synthase (Plasmodium falciparum K1) (UniProt P13922); test: Inhibitory activity against quadruple mutant dihydrofolate reductase (N51I C59R S108N I164L DHFR), relative to trimethoprim
Sequence (P13922 whole entry, looked up): as the sequence (P13922 whole entry, looked up, stated change not applied) above
Summary of the method: (§1)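 Wild-type and mutant P. falciparum DHFR expressed in E. coli BL21(DE3)pLysS. Ki calculated assuming inhibitors compete with substrate at the active site.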

Going from COc1cc(Cc2cnc(N)nc2N)ccc1OCCCc1ccccc1 to CCOc1cc(Cc2cnc(N)nc2N)ccc1OCCCc1ccccc1, the Relative activity falls from 0.17 to 0.08.

Compared with CCCCOc1cc(Cc2cnc(N)nc2N)ccc1OC, CCCCCOc1cc(Cc2cnc(N)nc2N)ccc1OC is lower in Relative activity: 0.2 for the first, 0.1 for the second.

Going from CCCCCCCOc1ccc(Cc2cnc(N)nc2N)cc1 to CCCCCOc1ccc(Cc2cnc(N)nc2N)cc1, the Relative activity falls from 0.2 to 0.1.

First: COc1ccc(Cc2cnc(N)nc2N)cc1OC [DIAVERIDINE]
Second: CCCCCOc1ccc(Cc2cnc(N)nc2N)cc1OCC
The Relative activity of the first is higher: 2.1 for the first, 0.1 for the second.

Going from Nc1ncc(Cc2ccc(OCCCOc3ccccc3)cc2)c(N)n1 to COc1cc(Cc2cnc(N)nc2N)ccc1OCCCOc1ccccc1, the Relative activity falls from 0.34 to 0.09.

With CCOc1cc(Cc2cnc(N)nc2N)ccc1OCCCOCCCOc1ccccc1 the Relative activity was 0.14.

target: Bifunctional dihydrofolate reductase-thymidylate synthase (Plasmodium falciparum K1, UniProt P13922); test: Inhibitory activity against double mutant dihydrofolate reductase (C59R+S108N DHFR)
Sequence (P13922 whole entry): as the sequence (P13922 whole entry, looked up, stated change not applied) above

CCCCOc1cc(Cc2cnc(N)nc2N)ccc1OC and CCCCCOc1cc(Cc2cnc(N)nc2N)ccc1OC are within 1.5-fold of each other in Ki: 194 nM for the first, 134 nM for the second.

Compared with CCOc1cc(Cc2cnc(N)nc2N)ccc1OCCCc1ccccc1, COc1cc(Cc2cnc(N)nc2N)ccc1OCCCOc1ccccc1 is 3.5-fold higher in Ki: 10.6 nM for the first, 37.1 nM for the second.

CCCCCCCOc1ccc(Cc2cnc(N)nc2N)cc1 and CCCCCOc1ccc(Cc2cnc(N)nc2N)cc1 are within 1.5-fold of each other in Ki: 196 nM for the first, 137 nM for the second.

Going from COc1ccc(Cc2cnc(N)nc2N)cc1OC [DIAVERIDINE] to CCCCCOc1ccc(Cc2cnc(N)nc2N)cc1OCC, the Ki falls from 235 nM to 46.6 nM (5-fold). The second binds more tightly here.

Compared with Nc1ncc(Cc2ccc(OCCCOc3ccccc3)cc2)c(N)n1, CCOc1cc(Cc2cnc(N)nc2N)ccc1OCCCOCCCOc1ccccc1 is 3.6-fold lower in Ki: 170 nM for the first, 46.9 nM for the second.

target: Bifunctional dihydrofolate reductase-thymidylate synthase (Plasmodium falciparum K1) (UniProt P13922); test: Inhibitory activity against triple mutant dihydrofolate reductase (C59R S108N I164L DHFR), relative to trimethoprim; summary of the method: as §1

Going from COc1cc(Cc2cnc(N)nc2N)ccc1OCCCc1ccccc1 to CCOc1cc(Cc2cnc(N)nc2N)ccc1OCCCc1ccccc1, the Relative activity falls from 0.54 to 0.06.

Compared with CCCCOc1cc(Cc2cnc(N)nc2N)ccc1OC, CCCCCOc1cc(Cc2cnc(N)nc2N)ccc1OC is lower in Relative activity: 0.1 for the first, 0.04 for the second.

Going from CCCCCCCOc1ccc(Cc2cnc(N)nc2N)cc1 to CCCCCOc1ccc(Cc2cnc(N)nc2N)cc1, the Relative activity falls from 0.4 to 0.1.

Going from COc1ccc(Cc2cnc(N)nc2N)cc1OC [DIAVERIDINE] to CCCCCOc1ccc(Cc2cnc(N)nc2N)cc1OCC, the Relative activity falls from 0.5 to 0.2.

First: Nc1ncc(Cc2ccc(OCCCOc3ccccc3)cc2)c(N)n1
Second: COc1cc(Cc2cnc(N)nc2N)ccc1OCCCOc1ccccc1
The Relative activity of the first is higher: 0.08 for the first, 0.05 for the second.

In the case of CCOc1cc(Cc2cnc(N)nc2N)ccc1OCCCOCCCOc1ccccc1, the Relative activity is reported as 0.06.

target: Bifunctional dihydrofolate reductase-thymidylate synthase (Plasmodium falciparum K1, UniProt P13922, C59R/I164L/S108N); test: Inhibitory activity against triple mutant dihydrofolate reductase (C59R S108N I164L DHFR)
Sequence (P13922 whole entry, looked up, stated change not applied): as above

Compared with COc1cc(Cc2cnc(N)nc2N)ccc1OCCCc1ccccc1, CCOc1cc(Cc2cnc(N)nc2N)ccc1OCCCc1ccccc1 is 8.3-fold lower in Ki: 3100 nM for the first, 374 nM for the second.

Going from CCCCOc1cc(Cc2cnc(N)nc2N)ccc1OC to CCCCCOc1cc(Cc2cnc(N)nc2N)ccc1OC, the Ki falls from 772 nM to 253 nM (3.1-fold).

Compared with CCCCCCCOc1ccc(Cc2cnc(N)nc2N)cc1, CCCCCOc1ccc(Cc2cnc(N)nc2N)cc1 is 4.1-fold lower in Ki: 2210 nM for the first, 539 nM for the second. The second binds more tightly here.

Going from COc1ccc(Cc2cnc(N)nc2N)cc1OC [DIAVERIDINE] to CCCCCOc1ccc(Cc2cnc(N)nc2N)cc1OCC, the Ki falls from 2650 nM to 1160 nM (2.3-fold). The second binds more tightly here.

Going from Nc1ncc(Cc2ccc(OCCCOc3ccccc3)cc2)c(N)n1 to COc1cc(Cc2cnc(N)nc2N)ccc1OCCCOc1ccccc1, the Ki falls from 471 nM to 257 nM (1.8-fold). The second binds more tightly here.

Going from COc1cc(Cc2cnc(N)nc2N)ccc1OCc1cc(OC)c(OC)c(OC)c1 to CCOc1cc(Cc2cnc(N)nc2N)ccc1OCCCOCCCOc1ccccc1, the Ki rises from 47.6 nM to 314 nM (6.6-fold).

target: Bifunctional dihydrofolate reductase-thymidylate synthase (Plasmodium falciparum K1) (UniProt P13922); test: Inhibitory activity against wild-type dihydrofolate reductase (S108N DHFR), relative to trimethoprim; summary of the method: as §1

Going from COc1cc(Cc2cnc(N)nc2N)ccc1OCCCc1ccccc1 to CCOc1cc(Cc2cnc(N)nc2N)ccc1OCCCc1ccccc1, the Relative activity falls from 0.17 to 0.1.

CCCCOc1cc(Cc2cnc(N)nc2N)ccc1OC and CCCCCOc1cc(Cc2cnc(N)nc2N)ccc1OC are the same in Relative activity: 0.2 for the first, 0.2 for the second.

First: CCCCCCCOc1ccc(Cc2cnc(N)nc2N)cc1
Second: CCCCCOc1ccc(Cc2cnc(N)nc2N)cc1
The Relative activity of the first is higher: 1.7 for the first, 0.8 for the second.

Going from COc1ccc(Cc2cnc(N)nc2N)cc1OC [DIAVERIDINE] to CCCCCOc1ccc(Cc2cnc(N)nc2N)cc1OCC, the Relative activity falls from 1.1 to 0.1.

First: Nc1ncc(Cc2ccc(OCCCOc3ccccc3)cc2)c(N)n1
Second: COc1cc(Cc2cnc(N)nc2N)ccc1OCCCOc1ccccc1
The Relative activity of the first is higher: 0.63 for the first, 0.19 for the second.

CCOc1cc(Cc2cnc(N)nc2N)ccc1OCCCOCCCOc1ccccc1 gave a Relative activity of 0.22.

target: Bifunctional dihydrofolate reductase-thymidylate synthase (Plasmodium falciparum K1) (UniProt P13922); test: Inhibitory activity against double mutant dihydrofolate reductase (C59R S108N DHFR), relative to trimethoprim; summary of the method: as §1

First: COc1cc(Cc2cnc(N)nc2N)ccc1OCCCc1ccccc1
Second: CCOc1cc(Cc2cnc(N)nc2N)ccc1OCCCc1ccccc1
The Relative activity of the first is higher: 0.33 for the first, 0.08 for the second.

First: CCCCOc1cc(Cc2cnc(N)nc2N)ccc1OC
Second: CCCCCOc1cc(Cc2cnc(N)nc2N)ccc1OC
The Relative activity of the first is higher: 0.8 for the first, 0.5 for the second.

Compared with CCCCCCCOc1ccc(Cc2cnc(N)nc2N)cc1, CCCCCOc1ccc(Cc2cnc(N)nc2N)cc1 is lower in Relative activity: 0.8 for the first, 0.6 for the second.

First: COc1ccc(Cc2cnc(N)nc2N)cc1OC [DIAVERIDINE]
Second: CCCCCOc1ccc(Cc2cnc(N)nc2N)cc1OCC
The Relative activity of the first is higher: 1 for the first, 0.2 for the second.

Going from Nc1ncc(Cc2ccc(OCCCOc3ccccc3)cc2)c(N)n1 to COc1cc(Cc2cnc(N)nc2N)ccc1OCCCOc1ccccc1, the Relative activity falls from 0.7 to 0.15.

CCOc1cc(Cc2cnc(N)nc2N)ccc1OCCCOCCCOc1ccccc1 was tested, and the Relative activity was 0.19.
